Assay results taken from ChEMBL document CHEMBL5137084 (J Med Chem, 2022).

Tests used:
[1] = Metabolic stability of the compound in carboxylesterase 1 knockout mouse plasma assessed as parent compound remaining at 10 uM measured after 1 hr in by UPLC analysis; type: ADME, cell-free
How it was run: (§1)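 Plasma, or liver or brain homogenised 10-fold in 0.1 M potassium phosphate buffer, from CES1−/− mice. Spiked with 10 μM prodrug (final) and shaken at 37 °C for 1 h, in triplicate. Samples at 0 and 1 h were quenched with three volumes of acetonitrile containing losartan. Intact prodrug was measured by UHPLC-orbitrap MS and expressed as % remaining, mean ± SE.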

[2] = Metabolic stability of the compound in carboxylesterase 1 knockout mouse liver assessed as parent compound remaining at 10 uM measured after 1 hr in by UPLC analysis; type: ADME, tissue-based; how it was run: as §1
[3] = Metabolic stability of the compound in carboxylesterase 1 knockout mouse brain assessed as parent compound remaining at 10 uM measured after 1 hr in by UPLC analysis; type: ADME, tissue-based; how it was run: as §1
[4] = Prodrug conversion in carboxylesterase 1 knockout C57BL/6 mouse plasma assessed as increase in 2,6-Dimethoxy-4-(4-phenyl-5-thiophen-2-yl-1H-imidazol-2-yl)phenol release at 10 mg/kg, po administered as single dose measured after 2 hrs by LC-MS/MS analysis; type: ADME, organism-based; conditions: in vivo
[5] = Prodrug conversion in carboxylesterase 1 knockout C57BL/6 mouse brain assessed as increase in 2,6-Dimethoxy-4-(4-phenyl-5-thiophen-2-yl-1H-imidazol-2-yl)phenol release at 10 mg/kg, po administered as single dose measured after 2 hrs by LC-MS/MS analysis; type: ADME, organism-based; conditions: in vivo
[6] = Prodrug conversion in carboxylesterase 1 knockout C57BL/6 mouse plasma assessed as AUC of 2,6-Dimethoxy-4-(4-phenyl-5-thiophen-2-yl-1H-imidazol-2-yl)phenol at 15.12 mg/kg, po administered as single dose measured upto 8 hrs by LC-MS/MS analysis; type: ADME, organism-based; parameters: time < 8 hrs, dose 15.12 mg/kg, route po; conditions: in vivo
[7] = Tmax in carboxylesterase 1 knockout C57BL/6 mouse plasma at 15.12 mg/kg, po administered as single dose measured upto 8 hrs by LC-MS/MS analysis; type: ADME, organism-based
[8] = Tmax in carboxylesterase 1 knockout C57BL/6 mouse brain at 15.12 mg/kg, po administered as single dose measured upto 8 hrs by LC-MS/MS analysis; type: ADME, organism-based
[9] = Half life in carboxylesterase 1 knockout C57BL/6 mouse brain at 15.12 mg/kg, po administered as single dose measured upto 8 hrs by LC-MS/MS analysis; type: ADME, organism-based
[10] = Half life in carboxylesterase 1 knockout C57BL/6 mouse plasma at 15.12 mg/kg, po administered as single dose measured upto 8 hrs by LC-MS/MS analysis; type: ADME, organism-based
[11] = Prodrug conversion in carboxylesterase 1 knockout C57BL/6 mouse plasma assessed as Cmax of 2,6-Dimethoxy-4-(4-phenyl-5-thiophen-2-yl-1H-imidazol-2-yl)phenol at 15.12 mg/kg, po administered as single dose measured upto 8 hrs by LC-MS/MS analysis; type: ADME, organism-based; parameters: dose 15.12 mg/kg, time < 8 hrs, route po; conditions: in vivo
[12] = Stability in carboxylesterase 1 knockout C57BL/6 mouse brain assessed as intact compound level at 15.12 mg/kg, po administered as single dose measured upto 8 hrs by LC-MS/MS analysis; type: ADME, organism-based; conditions: read-out: Stability
[13] = Prodrug conversion in carboxylesterase 1 knockout C57BL/6 mouse brain assessed as Cmax of 2,6-Dimethoxy-4-(4-phenyl-5-thiophen-2-yl-1H-imidazol-2-yl)phenol at 15.12 mg/kg, po administered as single dose measured upto 8 hrs by LC-MS/MS analysis; type: ADME, organism-based; parameters: dose 15.12 mg/kg, time < 8 hrs, route po; conditions: in vivo
[14] = Stability in carboxylesterase 1 knockout C57BL/6 mouse plasma assessed as intact compound level at 15.12 mg/kg, po administered as single dose measured upto 8 hrs by LC-MS/MS analysis; type: ADME, organism-based; conditions: read-out: Stability
[15] = Prodrug conversion in carboxylesterase 1 knockout C57BL/6 mouse brain assessed as increase in 2,6-Dimethoxy-4-(4-phenyl-5-thiophen-2-yl-1H-imidazol-2-yl)phenol release at 15.12 mg/kg, po administered as single dose measured after 2 hrs by LC-MS/MS analysis; type: ADME, organism-based; conditions: in vivo
[16] = Prodrug conversion in carboxylesterase 1 knockout C57BL/6 mouse brain assessed as AUC of 2,6-Dimethoxy-4-(4-phenyl-5-thiophen-2-yl-1H-imidazol-2-yl)phenol at 15.12 mg/kg, po administered as single dose measured upto 8 hrs by LC-MS/MS analysis; type: ADME, organism-based; parameters: time < 8 hrs, dose 15.12 mg/kg, route po; conditions: in vivo
[17] = Half life in carboxylesterase 1 knockout C57BL/6 mouse brain at 10 mg/kg, po administered as single dose measured upto 8 hrs by LC-MS/MS analysis; type: ADME, organism-based
How it was run: (§2)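 Cardiac blood is spun to plasma and brains are flash frozen. Intact prodrug and released parent are quantified by LC-MS/MS against matrix-matched standards. Parameters come from non-compartmental analysis; mean ± SEM.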

[18] = Half life in carboxylesterase 1 knockout C57BL/6 mouse plasma at 10 mg/kg, po administered as single dose measured upto 8 hrs by LC-MS/MS analysis; type: ADME, organism-based; how it was run: as §2
[19] = AUC in carboxylesterase 1 knockout C57BL/6 mouse brain at 10 mg/kg, po administered as single dose measured upto 8 hrs by LC-MS/MS analysis; type: ADME, organism-based; parameters: time < 8 hrs, dose 10 mg/kg, route po; conditions: in vivo; how it was run: as §2
[20] = Tmax in carboxylesterase 1 knockout C57BL/6 mouse brain at 10 mg/kg, po administered as single dose measured upto 8 hrs by LC-MS/MS analysis; type: ADME, organism-based; how it was run: as §2
[21] = Cmax in carboxylesterase 1 knockout C57BL/6 mouse brain at 10 mg/kg, po administered as single dose measured upto 8 hrs by LC-MS/MS analysis; type: ADME, organism-based; parameters: time < 8 hrs, dose 10 mg/kg, route po; conditions: in vivo; how it was run: as §2
[22] = Brain to plasma ratio in carboxylesterase 1 knockout C57BL/6 mouse at 10 mg/kg, po administered as single dose measured after 2 hrs by LC-MS/MS analysis; type: ADME, organism-based
How it was run: (§3)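 Mice are killed 2 h post-dose by CO2, with cardiac-puncture plasma and whole brain taken. After acetonitrile/losartan extraction, released parent and intact prodrug are measured by LC-MS/MS. Brain-to-plasma ratio is computed from released-parent levels; mean ± SEM.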

[23] = Cmax in carboxylesterase 1 knockout C57BL/6 mouse plasma at 10 mg/kg, po administered as single dose measured upto 8 hrs by LC-MS/MS analysis; type: ADME, organism-based; parameters: time < 8 hrs, dose 10 mg/kg, route po; conditions: in vivo; how it was run: as §2
[24] = AUC in carboxylesterase 1 knockout C57BL/6 mouse plasma at 10 mg/kg, po administered as single dose measured upto 8 hrs by LC-MS/MS analysis; type: ADME, organism-based; parameters: time < 8 hrs, dose 10 mg/kg, route po; conditions: in vivo; how it was run: as §2
[25] = Tmax in carboxylesterase 1 knockout C57BL/6 mouse plasma at 10 mg/kg, po administered as single dose measured upto 8 hrs by LC-MS/MS analysis; type: ADME, organism-based; how it was run: as §2
[26] = Drug release in carboxylesterase 1 knockout C57BL/6 mouse brain at 10 mg/kg, po administered as single dose measured after 2 hrs by LC-MS/MS analysis; type: ADME, organism-based; conditions: in vivo; how it was run: as §3
[27] = Drug release in carboxylesterase 1 knockout C57BL/6 mouse plasma at 10 mg/kg, po administered as single dose measured after 2 hrs by LC-MS/MS analysis; type: ADME, organism-based; conditions: in vivo, read-out: Activity; how it was run: as §3
[28] = Prodrug conversion in carboxylesterase 1 knockout C57BL/6 mouse assessed as increase in 2,6-Dimethoxy-4-(4-phenyl-5-thiophen-2-yl-1H-imidazol-2-yl)phenol release at 10 mg/kg, po administered as single dose measured after 2 hrs by LC-MS/MS analysis; type: ADME, organism-based; conditions: in vivo
[29] = Stability in carboxylesterase 1 knockout C57BL/6 mouse assessed as intact compound level at 10 mg/kg, po administered as single dose measured upto 8 hrs by LC-MS/MS analysis; type: ADME, organism-based; conditions: in vivo, read-out: Stability
[30] = Ratio of prodrug conversion in carboxylesterase 1 knockout C57BL/6 mouse brain to plasma assessed as 2,6-Dimethoxy-4-(4-phenyl-5-thiophen-2-yl-1H-imidazol-2-yl)phenol release at 10 mg/kg, po administered as single dose measured after 2 hrs by LC-MS/MS analysis; type: ADME, organism-based; how it was run: as §3

Row | Structure (SMILES) | Stability [1] | Stability [2] | Stability [3] | further results
1 | CCCCCN(C)C(=O)Oc1c(OC)cc(-c2nc(-c3ccccc3)c(-c3cccs3)[nH]2)cc1OC | 50% | 85% | 86% | –
2 | COc1cc(-c2nc(-c3ccccc3)c(-c3cccs3)[nH]2)cc(OC)c1OCOP(=O)(O)O | 96% | 21% | 1% | –
3 | CCCCCCCNC(=O)Oc1c(OC)cc(-c2nc(-c3ccccc3)c(-c3cccs3)[nH]2)cc1OC | 60% | 97% | 84% | –
4 | COc1cc(-c2nc(-c3ccccc3)c(-c3cccs3)[nH]2)cc(OC)c1OC(=O)C(C)(C)C | 1% | 0% | 93% | –
5 | COc1cc(-c2nc(-c3ccccc3)c(-c3cccs3)[nH]2)cc(OC)c1OC(C)=O | 28% | 0% | 6% | –
6 | COc1cc(-c2nc(-c3ccccc3)c(-c3cccs3)[nH]2)cc(OC)c1OC(=O)N1C2CCCC1CC2 | 85% | 95% | 76% | –
7 | COc1cc(-c2nc(-c3ccccc3)c(-c3cccs3)[nH]2)cc(OC)c1OC(=O)C1=CN(C)C=CC1 | 52% | 22% | 46% | Drug metabolism [4]: 28.3 nM; Drug metabolism [5]: 2.2 nM
8 | COc1cc(-c2nc(-c3ccccc3)c(-c3cccs3)[nH]2)cc(OC)c1OC(=O)N1CCC(N2CCCCC2)CC1 | 90% | – | 48% | AUC [6]: 273.4 pmol·h/g; Tmax [7]: 60 min; Tmax [8]: 60 min; half-life [9]: 180 min; half-life [10]: 84 min; Cmax [11]: 148.9 pmol·h/g; concentration at 8 h [12]: 86.5 nM; Cmax [13]: 403 pmol·h/g; concentration at 8 h [14]: 195 nM; Drug metabolism [15]: 72.3 nM; AUC [16]: 187.1 pmol·h/g
9 | COc1cc(-c2nc(-c3ccccc3)c(-c3cccs3)[nH]2)cc(OC)c1OC(=O)N1C2CCC1CC(N1CCCCC1)C2 (centres undefined) | 87% | 78% | 84% | –
10 | COc1cc(-c2nc(-c3cccs3)c(-c3ccccc3)[nH]2)cc(OC)c1O | 103% | 98% | 89% | half-life [17]: 37.8 min; half-life [18]: 27.6 min; AUC [19]: 52.8 pmol·h/g; Tmax [20]: 30 min; Cmax [21]: 60 pmol/g; Kp at 2 h [22]: 0.1; Cmax [23]: 307 nM; AUC [24]: 0.27 µM·h; Tmax [25]: 30 min; Activity [26]: 4.9 nM; concentration [27]: 23 nM
11 | COc1cc(-c2nc(-c3ccccc3)c(-c3cccs3)[nH]2)cc(OC)c1OC(=O)OC(OC(=O)C(C)(C)C)c1ccccc1 (centres undefined) | 83% | 80% | 69% | –
12 | COc1cc(-c2nc(-c3ccccc3)c(-c3cccs3)[nH]2)cc(OC)c1OCOP(=O)(O)OCOC(=O)OC(C)C | 100% | 11% | 79% | –
13 | COc1cc(-c2nc(-c3ccccc3)c(-c3cccs3)[nH]2)cc(OC)c1OC(=O)N(C)C | 96% | 100% | 100% | Drug metabolism [28]: 540.9 nM; concentration at 8 h [29]: 4300 nM
14 | CCCCCC(=O)Oc1c(OC)cc(-c2nc(-c3ccccc3)c(-c3cccs3)[nH]2)cc1OC | 13% | 1% | 63% | BPR [30]: 0.1; Drug metabolism [4]: 355 nM; Drug metabolism [5]: 36.5 nM
15 | CCC1CCCC(CC)N1C(=O)Oc1c(OC)cc(-c2nc(-c3ccccc3)c(-c3cccs3)[nH]2)cc1OC (centres undefined) | 78% | 51% | 90% | –
16 | CCCCCNC(=O)Oc1c(OC)cc(-c2nc(-c3ccccc3)c(-c3cccs3)[nH]2)cc1OC | 60% | 83% | 68% | –
17 | COc1cc(-c2nc(-c3ccccc3)c(-c3cccs3)[nH]2)cc(OC)c1OP(=O)(O)O | 91% | 55% | 102% | –
